Source: ChEMBL document CHEMBL4823264, “Efficient Dimerization Disruption of Leishmania infantum Trypanothione Reductase by Triazole-phenyl-thiazoles” (J Med Chem, 2021)
Activity calls are given as the source filed them. No cut-off for these calls is given here.

How the values were obtained:
THP-1 = assay: Cytotoxicity against human THP-1 cells at 75 uM by LDH assay; format: cell-based; conditions: thp-1, 75 µM
Summary of the method: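 PMA-differentiated (100 ng/mL, 24 h) THP-1 macrophages infected with GFP-expressing amastigotes were exposed to compound, and viability was measured by LDH activity. The maximum concentration assayed was 75 μM. Three independent experiments.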

[1] = target: T1, Glutathione reductase, mitochondrial (Homo sapiens) (UniProt P00390); assay: Inhibition of recombinant human GR oxidoreductase activity by DTNB-reagent based spectrophotometric method
T1 sequence (whole entry): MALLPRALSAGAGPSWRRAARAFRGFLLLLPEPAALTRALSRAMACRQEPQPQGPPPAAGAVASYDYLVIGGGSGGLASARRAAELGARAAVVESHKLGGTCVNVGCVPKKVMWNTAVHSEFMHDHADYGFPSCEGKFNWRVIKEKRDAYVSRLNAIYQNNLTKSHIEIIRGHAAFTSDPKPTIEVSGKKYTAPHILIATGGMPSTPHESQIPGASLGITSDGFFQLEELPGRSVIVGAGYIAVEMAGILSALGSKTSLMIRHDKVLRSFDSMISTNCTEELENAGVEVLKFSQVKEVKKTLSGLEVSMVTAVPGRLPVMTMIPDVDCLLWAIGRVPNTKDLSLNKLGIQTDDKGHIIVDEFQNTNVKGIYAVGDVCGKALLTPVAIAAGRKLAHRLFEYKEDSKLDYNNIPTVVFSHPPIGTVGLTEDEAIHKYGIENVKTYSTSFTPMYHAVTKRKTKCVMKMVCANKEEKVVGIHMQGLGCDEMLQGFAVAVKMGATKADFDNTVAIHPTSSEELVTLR
Summary of the method: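 Recombinant hGR (7 nM) assayed at 37 °C in 40 mM HEPES pH 7.5 with 1 mM EDTA, 60 μM NADP+, 150 μM DTNB, 50 μM GSSG, 300 μM NADPH and 1.75% DMSO. TNB formation followed at 412 nm; at least three independent experiments, nonlinear regression.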

[2] = Selectivity index, ratio of EC50 for human HepG2 cells to EC50 for axenic amastigote stage of Leishmania infantum MCAN/ES/89/IPZ229/1/89 infected in human HepG2 cells; format: toxicity, cell-based; conditions: read-out: Ratio EC50
[3] = Drug uptake in Leishmania infantum promastigotes at 25 uM after 1 hr by fluorescence microscopy analysis; format: ADME; conditions: in vivo
Summary of the method: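 Log-phase promastigotes exposed to 25 μM compound for 1 h at 26 °C, fixed in […], mounted on polylysine slides and imaged by fluorescence microscopy for blue compound fluorescence.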

[4] = target: Trypanothione reductase (Leishmania infantum) (UniProt A4HSF7); assay: Inhibition of recombinant His-FLAG-tagged Leishmania infantum TryR dimerization expressed in Escherichia coli […] assessed as reduction in TryR dimer at 20 uM using TS2 as substrate after 16 hrs by ELISA relative to control
Summary of the method: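 HIS-FLAG-tagged LiTryR at 400 nM incubated 16 h at 37 °C in 300 mM NaCl, 50 mM Tris pH 8.0 with 3.12–75 μM compound, then centrifuged. Supernatant captured on anti-FLAG plates and detected with anti-HIS-HRP and OPD at 490 nm.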

[5] = Selectivity index, ratio of EC50 for human HepG2 cells to EC50 for promastigote stage of Leishmania infantum MCAN/ES/89/IPZ229/1/89 infected in human HepG2 cells; format: toxicity, cell-based; conditions: read-out: Ratio EC50

Sequence of Trypanothione reductase (Leishmania infantum) (A4HSF7 as listed by the source): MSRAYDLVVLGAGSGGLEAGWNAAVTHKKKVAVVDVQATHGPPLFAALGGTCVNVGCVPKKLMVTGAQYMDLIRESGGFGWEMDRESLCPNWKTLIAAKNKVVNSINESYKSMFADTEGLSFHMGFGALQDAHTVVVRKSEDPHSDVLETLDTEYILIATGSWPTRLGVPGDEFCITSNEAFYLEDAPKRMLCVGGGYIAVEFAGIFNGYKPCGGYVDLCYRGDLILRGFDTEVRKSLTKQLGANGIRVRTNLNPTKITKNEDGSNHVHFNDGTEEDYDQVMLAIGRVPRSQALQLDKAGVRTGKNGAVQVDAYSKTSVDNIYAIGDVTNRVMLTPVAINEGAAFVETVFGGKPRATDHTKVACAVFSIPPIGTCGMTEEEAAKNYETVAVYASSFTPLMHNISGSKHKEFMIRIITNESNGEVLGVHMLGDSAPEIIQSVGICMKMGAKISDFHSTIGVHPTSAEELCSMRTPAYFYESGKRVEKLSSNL

inhibition [1]	Compound	selectivity ratio [2]	also measured
inactive	NCCCCc1cn(-c2ccc(-c3nc(CCc4ccc(-c5ccccc5)cc4)cs3)c(OCCN3CCNC3=O)c2)nn1.O=C(O)C(F)(F)F	–	Activity (THP-1): 100%
–	NCCCc1cn(-c2ccc(-c3nc(CCc4ccc(-c5ccccc5)cc4)cs3)c(OCCN3CCNC3=O)c2)nn1.O=C(O)C(F)(F)F	–	Activity (THP-1): 100%
–	NCCCCc1cn(-c2ccc(-c3nc(-c4ccc(Oc5ccccc5)cc4)c(-c4ccccc4)s3)c(OCCN3CCNC3=O)c2)nn1	≥ 3.3	–
inactive	NCCCCc1cn(-c2ccc(-c3nc(CCc4ccccc4)cs3)c(OCCN3CCNC3=O)c2)nn1.O=C(O)C(F)(F)F	–	Drug uptake [3]: Active
inactive	NCCCCc1cn(-c2ccc(-c3nc(CCc4ccc5ccccc5c4)cs3)c(OCCN3CCNC3=O)c2)nn1	–	–
–	NCCCCc1cn(-c2ccc(-c3nc(CCc4ccc(-c5ccccc5)cc4)c(-c4ccccc4)s3)c(OCCN3CCNC3=O)c2)nn1	1.3	–
inactive	NCCCCc1cn(-c2ccc(-c3nc(-c4ccccc4)c(-c4ccccc4)s3)c(OCCN3CCNC3=O)c2)nn1	–	–
–	NCCNCc1nccn1-c1ccc(-c2nc(CCc3ccc(-c4ccccc4)cc3)cs2)c(OCCN2CCNC2=O)c1	–	inhibition [4]: 32%
inactive	NCCCCc1cn(-c2ccc(-c3nc(-c4ccccc4)cs3)c(OCCN3CCNC3=O)c2)nn1	–	–
–	COc1cc(-n2cc(CCCCN)nn2)ccc1-c1nc(CCc2ccccc2)cs1	–	selectivity ratio [5]: 1.8
–	NCCCCc1cn(-c2ccc(-c3nc(CCc4ccc(Oc5ccccc5)cc4)c(-c4ccccc4)s3)c(OCCN3CCNC3=O)c2)nn1	< 1	–
–	COc1cc(-n2cc(CCCCN)nn2)ccc1-c1nc(CCc2ccc(-c3ccccc3)cc2)cs1	1.9	–
–	NCCNCc1nccn1-c1ccc(-c2nc(CCc3ccc4ccccc4c3)cs2)c(OCCN2CCNC2=O)c1	2.1	inhibition [4]: 26%; selectivity ratio [5]: 2.1
–	NCCCCc1cn(-c2ccc(-c3nc(-c4ccc(-c5ccccc5)cc4)c(-c4ccccc4)s3)c(OCCN3CCNC3=O)c2)nn1	1.8	–
